Data on 13 molecules can be found in ChEMBL document CHEMBL1152658, “Antioxidant activity of benzoxazolinonic and benzothiazolinonic derivatives in the LDL oxidation model” (2009).

Experiment [1] in a line: Inhibition of CuSO4-induced human LDL oxidation assessed as ratio of length of lag phase of conjugated diene formation in presence of compound to untreated control at 100 uM measured every 10 mins for 8 hrs by spectrophotometry. Type of experiment: functional. In a few lines: (§1)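 Human LDL taken from fasting normolipidemic volunteers by sequential NaBr density ultracentrifugation (1.019–1.063 g/mL), protein measured by Peterson method. Oxidation started with 16.6 µM CuSO4 or 2 mM AAPH, compound at 1–100 µM. Conjugated dienes read at 234 nm every 10 min for 8 h at 30 °C. R = lag phase with compound / lag phase without compound.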

Experiment [2] is described as follows: Inhibition of CuSO4-induced human LDL oxidation assessed as ratio of length of lag phase of conjugated diene formation in presence of compound to untreated control at 10 uM measured every 10 mins for 8 hrs by spectrophotometry. It counts as functional. The method, boiled down: as §1
The nature of experiment [3]: Inhibition of CuSO4-induced human LDL oxidation assessed as ratio of length of lag phase of conjugated diene formation in presence of compound to untreated control at 5 uM measured every 10 mins for 8 hrs by spectrophotometry. It counts as functional. The method, boiled down: as §1
The nature of experiment [4]: Inhibition of AAPH-induced human LDL oxidation assessed as ratio of length of lag phase of conjugated diene formation in presence of compound to untreated control at 5 uM measured every 10 mins for 8 hrs by spectrophotometry. Type of experiment: functional. In a few lines: as §1
Experiment [5] in a line: Inhibition of CuSO4-induced human LDL oxidation assessed as length of lag phase of conjugated diene formation measured every 10 mins for 8 hrs by spectrophotometry. Type of experiment: functional. The method, boiled down: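 Human LDL (NaBr density ultracentrifugation, 1.019–1.063 g/mL) oxidized with 16.6 µM CuSO4 at 30 °C. Diene conjugation followed at 234 nm every 10 min for 8 h. Lag-phase length taken from the kinetic curves.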

A short description of experiment [6]: Cytoprotective activity against minimally oxidized LDL-induced cytotoxicity in BAEC assessed as LDH release at 10 uM treated for 24 hrs before mO-LDL challenge measured after 16 hrs by spectrometry. Type of experiment: functional, Bos taurus. The method, boiled down: (§2)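 BAECs (primary, bovine aorta) in DMEM with 10% newborn calf serum, glutamine, penicillin. Pretreated 24 h with drug in methanol (final 10 µM), then 16 h at 37 °C with drug plus native LDL or mO-LDL at 100 µg/mL (mO-LDL from LDL incubated at 30 °C without oxidant). Medium LDH read spectrometrically by NAD reduction, expressed as % of total LDH released by 0.1% Triton X-100; mean (SD) of two incubations in triplicate.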

Experiment [7] relates to BAEC. The experiment is described as follows: Cytoprotective activity against LDL-induced cytotoxicity in BAEC assessed as decrease in LDH release at 10 uM treated for 24 hrs before LDL challenge measured after 16 hrs by spectrometry. It counts as functional. Conditions: Bos taurus. In a few lines:
as §2

Experiment [8] has as its system BAEC. The experiment can be described thus: Cytoprotective activity against minimally oxidized LDL-induced cytotoxicity in BAEC assessed as decrease in number of detached and shrunk cells at 10 uM treated for 24 hrs before mO-LDL challenge measured after 16 hrs by spectrometry. Type of experiment: functional, cell-based. Conditions: Bos taurus. In a few lines: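 BAECs pretreated 24 h with drug (final 10 µM in methanol), then exposed 16 h at 37 °C to mO-LDL (100 µg protein/mL, air-oxidized LDL) with drug. Cells examined for morphology: contraction, cytoplasmic ramification, rounding and detachment from wells.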

A short description of experiment [9]: Cytoprotective activity against minimally oxidized LDL-induced cytotoxicity in BAEC assessed as cell vitality at 10 uM treated for 24 hrs before mO-LDL challenge measured after 16 hrs by MTT assay. Type of experiment: functional, Bos taurus. In a few lines: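 Primary bovine aortic endothelial cells grown in DMEM with 10% newborn calf serum, glutamine and penicillin. Pretreated 24 h with drug in methanol, then 16 h at 37 °C with air-oxidized LDL (100 µg protein/mL, made by incubating LDL at 30 °C without CuSO4 or AAPH) plus drug (final 10 µM). MTT (5 mg solution in PBS) added for 5 h. Formazan dissolved in dimethylformamide, A590 read, expressed as % of control wells.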

Activity calls are given as the source filed them. No cut-off for these calls is given here.

Turning to `CCCN1CCc2cc3oc(=O)n(C)c3cc2C1c1cccc(O)c1` (stereo not given), the Ratio in experiment [1] was above 5; in experiment [2], above 5; in experiment [3], 2.5; in experiment [4], 2.4. The Activity result in [5] is “Dose-dependent effect”; in experiment [6], 13.5%; in experiment [9] it was 90%. In [7], the result was inactive. The outcome in experiment [8] was Active.
Consider `CCCN1CCc2c([nH]c3ccc(CC)cc23)C1c1cccc(OC)c1.Cl` (stereo not given), for which the Ratio in [1] is above 5; in [2], above 5; in [3], 1.6; in experiment [4], 1.5. The Activity entry in [5] was “Dose-dependent effect”; in experiment [6], 15.32%; in [9], 90%. Further, the outcome in [7] was inactive. In addition, the result in experiment [8] was Active.
`COc1cccc(C2=NCCc3cc4oc(=O)n(C)c4cc32)c1`: the results for the Ratio in experiment [1], in experiment [2] and in experiment [3] were above 5, 1.8 and 1, respectively. For the same molecule, the Activity result was “Dose-dependent effect” in [5] and 90% in experiment [9]. In experiment [7], the outcome was inactive. In experiment [8], the result was Active.
As to `COc1cccc(C2NCCc3cc4sc(=O)n(C)c4cc32)c1` (stereo not given), the Ratio in [1] was above 5; in experiment [2], above 5; in experiment [3], 2.1; in [4], 2. For the same molecule, the values for the Activity result in [5], in experiment [6] and in experiment [9] were “Dose-dependent effect”, 14.5% and 90%, respectively. In addition, in [7], the outcome was inactive. Besides, the result in experiment [8] was Active.
Consider `CCCCCCCCCN1CCc2cc3oc(=O)n(C)c3cc2C1c1cccc(OC)c1` (stereo not given), for which the Ratio was above 5 in experiment [1], 3.8 in experiment [2] and 1.7 in experiment [3]. For the same molecule, the Activity entry in experiment [5] was “Dose-dependent effect”; in experiment [9], 90%. Moreover, the outcome in experiment [7] was inactive. In addition, the result in experiment [8] was Active.
Regarding `CCCN1CCc2cc(O)c(NC)cc2C1c1cccc(O)c1` (stereo not given), the values for the Activity in experiment [6] and in experiment [9] were 14.1% and 90%, respectively. Also, the outcome in experiment [7] was inactive. In addition, in experiment [8], the outcome was Active.
Take `COc1ccc2[nH]cc(CCNC(C)=O)c2c1` [MELATONIN]: the Ratio in [1] worked out at 1.5. Also, the Activity result in experiment [5] was “Dose-dependent effect”; in experiment [9], 90%. For the same molecule, the outcome in experiment [7] was inactive. Also, in experiment [8], the outcome was Active.
In the case of `COc1cccc(C2NCCc3cc4oc(=O)n(C)c4cc32)c1` (stereo not given), the values for the Ratio in [1], in experiment [2] and in [3] were above 5, 1.8 and 1, respectively. In addition, the Activity result in experiment [5] was “Dose-dependent effect”; in experiment [9], 90%. Further, the result in [7] was inactive. The outcome in [8] was Active.
Regarding `CCCN1CCc2cc(O)c(NC)cc2C1c1cccc(OC)c1` (stereo not given), the Ratio in [1] was above 5; in experiment [2], above 5; in experiment [3], 3.2; in experiment [4], 3.3. The Activity entry in [5] is “Dose-dependent effect”; in [6], 13.2%; in [9], 90%. Besides, the outcome in [7] was inactive. For the same molecule, the outcome in experiment [8] was Active.
Take `COc1cccc(C2=NCCc3cc4sc(=O)n(C)c4cc32)c1`: the Ratio in experiment [1] was above 5; in experiment [2], above 5; in experiment [3], 2.5; in experiment [4], 2.5. For the same molecule, the Activity entry in experiment [5] was “Dose-dependent effect”; in experiment [6] it was 14.12%; in [9] it was 90%. For the same molecule, the outcome in [7] was inactive. For the same molecule, in experiment [8], the outcome was Active.
For `CCCN1CCc2cc3sc(=O)n(C)c3cc2C1c1cccc(OC)c1` (stereo not given), the Ratio was above 5 in experiment [1], above 5 in [2], 2.1 in experiment [3] and 1.9 in experiment [4]. The Activity result in [5] was “Dose-dependent effect”; in experiment [6], 14.6%; in experiment [9] it was 90%. Also, in [7], the result was inactive. The outcome in [8] was Active.
On to `CCCN1CCc2cc3oc(=O)n(C)c3cc2C1c1cccc(OC)c1` (stereo not given), for which the Ratio in [1] is above 5; in [2] it was 3.3; in experiment [3], 1.5. The Activity entry in experiment [5] is “Dose-dependent effect”; in [9], 90%. In addition, the outcome in [7] was inactive. The outcome in experiment [8] was Active.
In the case of `COc1ccc2[nH]c(=O)oc2c1` [COIXOL], in [1], the Ratio is 1.5. Moreover, the Activity entry in experiment [5] is “Dose-dependent effect”; in [9] it was 90%. Further, the result in experiment [7] was inactive.
